# From PubChem
# A selection: hits, their analogues and other compounds. The true share with any hit is near 3.5%.
# FGF22 binding = shifts melting point of recombinant human FGF22; recombinant FGF22 thermal shift, SYPRO orange fluorescence; percent of sucrose octasulfate shift, DMSO zero; Q9HCT0; activity (Tm shift, normalised), % at 9.99 µM; AID 651658; 340,000 compounds, 1.5% hits;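 active means mean Tm shift, scaled 0 neutral to 100 positive control, at about 1.3% or above, every replicate too, limit read from the data; inconclusive means no clear call, values can overlap the other calls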
# Target sequence (Q9HCT0 whole entry, looked up): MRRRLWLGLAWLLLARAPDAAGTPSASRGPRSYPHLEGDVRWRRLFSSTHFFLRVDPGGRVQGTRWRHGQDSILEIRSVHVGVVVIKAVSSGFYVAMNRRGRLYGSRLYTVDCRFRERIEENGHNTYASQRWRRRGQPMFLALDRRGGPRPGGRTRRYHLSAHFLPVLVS
# PGC1a acetyl inh = PGC1a acetylation modulation, inhibitor mode | U2OS PGC1a acetylation, AlphaScreen anti-acetyl-lysine; with virally co-expressed GCN5 acetyltransferase | inhibition, % at 15.6 µM | 350,000 compounds, 0.17% hits | AID 651687;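 active means every replicate shows inhibition of at least 40%; inconclusive means mean inhibition at least 40% but some replicate below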;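 further: 0% = neutral control wells and 100% = positive control wells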
# Env fusion inh = HIV envelope-mediated fusion inhibition | HeLa-JRFL Env/CEM21 cell fusion, luciferase | inhibition, % at 12.3 µM | 360,000 compounds, 1.1% hits;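 active means mean replicate inhibition score of at least 50 and every replicate individually at or above 50; inconclusive means only one of the two criteria met; inactive means mean below 50 and not all replicates reaching 50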;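 further: 0% = plate neutral controls and 100% = maraviroc near 300 nM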
# Cneo AK release = causes C. neoformans cell lysis; 360,000 compounds, 0.2% hits; adenylate kinase release luminescence, 4 h; normalised: neutral wells 0, clomiphene wells 100; lysis activity, % at 15 µM;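 active means mean lysis activity across replicates of at least 80%, whatever share of replicates individually reach that level; inactive means mean lysis activity below 80%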
#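 Material – Cryptococcus neoformans yeast cells · Quantity – 5 × 10^6 yeast cells/mL · Buffer or medium – YPD medium · Compound – single dose · Timing – 4 h static compound exposure, 37 °C, read 1 h post-reagent · Signal – adenylate kinase release luminescence · Read-out basis – lysis from increased AK signal · Benchmarks – Clomiphene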
# ERAP1 HTS inh = blocks human ERAP1 aminopeptidase activity | 340,000 compounds, 0.15% hits | Q9NZ08 | inhibition, % at 10.7 µM | recombinant ERAP1, Leu-AMC fluorescence, 60 min;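 active means mean replicate inhibition of at least 30%, or all replicates individually reaching that 30% level; inactive means mean below 30% and not every replicate reaching it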;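 further: 0% = neutral control wells and 100% = L-leucinethiol positive control wells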
# Ecoli rRNA inh = selective bacterial rRNA inhibition in E. coli | 350,000 compounds, 1.6% hits | E. coli WT GFP vs humanized-ribosome RFP mutants, fluorescence, 24 h; stronger effect = lower value; DMSO median 0, no signal -100 | GFP signal change (wild-type ribosome), % (concentration not given with the values) | AID 720706;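 active means significant combined selectivity score with lowered wild-type GFP, culture density cut under 30%, mutant RFP and density less affected; inactive means any of these conditions unmet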
# * = called active by the depositor; ? = inconclusive; nt = not tested or not shown; [ ] = remark or other dose.
SMILES,FGF22 binding,PGC1a acetyl inh,Env fusion inh,Cneo AK release,ERAP1 HTS inh,Ecoli rRNA inh
COc1ccccc1Nc1c2ccccc2nc2ccccc12,-0.3,-0.7,56.6*,1.0,-2.7,9.4
CC(Sc1ccsc1[N+](=O)[O-])C(=O)N1CCN(c2ccccn2)CC1 (stereo not given),44.1*,3.5,-21.7,-3.5,-0.7,1.4
O=C(CN1C(=O)CC(c2ccccc2)Sc2ccccc21)NCC1CCCO1 (stereo not given),43.2*,nt,3.5,-0.7,1.4,5.6
Cc1cc(=O)[nH]c(N/N=C/c2c(C)nn(-c3ccccc3)c2C)n1,0.2,nt,-7.0,1.6,-0.7,-3.8
CCN1CCN(c2ncc(C(=O)Nc3cc(Cl)ccc3OC)c3ccccc23)CC1,nt,92.8*,nt,-0.6,nt,nt
COCCn1c(SCC(=O)Nc2ccccc2OC)nc2c([nH]c3ccccc32)c1=O,0.0,nt,92.3*,1.8,-0.8,1.7
COc1ccc(-c2csc(N(Cc3ccco3)C(=O)c3cccs3)n2)cc1,-0.1,-7.0,-2.5,-3.8,-2.1,-11.1
NNC(=O)Cc1csc(-c2ccccc2)n1,0.0,nt,-16.6,nt,-1.3,-27.9*
CC(=O)c1c(C)[nH]c(C(=O)CSc2nnc(NC3CC3)s2)c1C,-0.2,nt,34.2,4.7,-0.1,0.2
O=C(COc1ccc(Br)cc1)Nc1ccc(N2CCOCC2)cc1N1CCOCC1,-0.2,2.0,nt,3.8,19.4,nt
CC(=O)Nc1ccc(-c2ccnc3c2CC(C(=O)NCc2ccc(N4CCN(C)CC4)cc2)O3)cc1 (stereo not given),0.3,3.1,-6.0,-0.5,-2.0,0.2
Cc1cc(C)cc(N(C(=O)Cc2cccs2)C(C(=O)NC2CCCCC2)c2ccccn2)c1 (stereo not given),nt,nt,118.6*,-0.1,nt,nt
Cc1cccc(COc2ccc(/C=C3/C(=O)N(C)C(=S)N3C)cc2)c1,0.2,70.6*,17.6,2.5,-5.2,6.3
CC(=O)c1ccc(OCc2cccc(C(F)(F)F)c2)cc1O,43.1*,2.0,-6.6,nt,-11.2,-11.4
O=C(Nc1nnc(-c2ccccc2)s1)c1ccccc1F,-0.2,10.2,-160.0,3.2,2.4,4.8
COc1ccc(NC(=O)CSc2nc(N)c(C(=O)Nc3ccc(N(C)C)cc3)s2)cc1,nt,-6.3,nt,-5.2,nt,nt
CCOc1ccc(CCNC(=O)CCn2ccc3cc(S(=O)(=O)N4CCCC4)ccc32)cc1,-0.2,10.6,-2.9,6.0,-1.2,-20.8*
CC(=O)NS(=O)(=O)c1ccc(NC(=S)NC(=O)Cc2ccccc2)cc1,43.1*,nt,4.9,-1.9,-0.6,9.6
O=C(CN1CCCc2ccccc21)N/N=C/c1ccccc1,-0.2,nt,-8.3,nt,2.2,nt
CC(Nc1ccccc1N1CCCCC1)C(=O)N1CCc2ccccc21 (stereo not given),42.9*,0.3,-2.5,3.0,0.7,-3.1
Cc1ccc(NC(=O)C2CCCN(S(=O)(=O)c3cccnc3)C2)c(C)c1 (stereo not given),44.2*,nt,4.5,0.5,-0.3,5.3
CCc1cccc(C)c1NC(=S)N(CCOC)C(C)c1ccco1 (stereo not given),0.1,-12.5,8.9,1.6,-2.4,1.1
O=C(NCCCn1ccnc1)c1cccc(S(=O)(=O)Nc2ccc(Br)cc2)c1,0.0,-7.4,-27.3,4.6,-1.3,-14.0
Cc1ccnc(NC(=O)CCNC(=O)c2ccc(Br)cc2)c1,-0.3,-5.7,56.7*,-1.6,2.9,4.3
C[C@H]1CCCCO[C@@H](CN(C)Cc2ccc(C(F)(F)F)cc2)[C@@H](C)CN([C@@H](C)CO)C(=O)c2cc(NC(=O)Cc3ccccc3)ccc2O1,0.2,3.1,74.5*[16.7 µM],5.1,nt,0.0
Cc1ccc2c(c1)C1CN(C)CCC1N2C(=O)COc1ccc(N(C)S(=O)(=O)c2cccs2)cc1 (stereo not given),-0.3,8.1,-9.0,nt,nt,-1.3
CC1(C)Cc2c(sc3ncnc(NNC(=S)NCc4ccccc4)c23)CO1,-0.5,nt,-6.1,nt,4.1,-34.0*
O=C(Nc1cc(Cl)cc(Cl)c1)N[C@@H]1CC[C@H](CCNS(=O)(=O)c2cccc(F)c2)O[C@@H]1CO,0.5,4.3,14.4[16.7 µM],-0.2,-0.6,-57.2
COc1ccc(Cn2nnnc2CN2CCC(O)(c3ccc(F)cc3)CC2)cc1,42.7,-7.0,-1.2,nt,4.2,-16.8
